This note sets out measurements from the RNAGym collection of RNA variant scans (doi:10.1126/science.aae0568).

Sequences and labels used below:
B1: tRNA (parent)
chain: GUUCCGUUGGCGUAAUGGUAACGCGUCUCCCUCCUAAGGAGAAGACUGCGGGUUCGAGUCCCGUACGGAACG

This sample holds only a part of the variants without activity.

The variants in the data set derive from B1. Briefly: yeast fitness relative to wild type (ratio to wild type); higher = fitter; tRNA-Arg(CCU), competitive growth, 37 C, YPD. In a few lines: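 For this measurement, the tRNA-Arg(CCU) gene was varied by chemical synthesis at a 3% per-site mutation rate across 69 sites, and each variant was placed at the native genomic locus in Saccharomyces cerevisiae. The pooled strains went through a 24-hour competition in YPD at 37°C in six parallel replicates, with amplicons from start and end populations read by 100-nucleotide paired-end sequencing. Darwinian fitness relative to wild type followed from the change in each genotype's frequency. Genotypes needed ≥ 100 starting reads, and estimates < 0.5 were set to 0.5.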
As to GUUCCGAUGGCGUAAUGGUAACGCGUCUCCCUCCUAAGGAGUAGGCUGCGGGUUCGCGUCCCGUACGGUACG [U7A A42U A45G A57C A69U], the yeast fitness was ≤ 0.5. In the case of GUUCCGAUGGCGUAAUGGUAACGCGUCUCCCUCCUGAGGAGAAGACUGCGGGUUCGAGUACCGUACGGAACG [U7A A36G C60A] it was 0.533; in that of GUUCCGAUGGCGUAUUGGUAACGCGUCUCCCUCCUAAGGGGAAGACUGCGGGUUCGAGUCCCGUACGGAACG [U7A A15U A40G], ≤ 0.5.

With GUUCCGAUGGCGUAAUGGUAACGCGUCUCCCUCCUAAGGAGCAGACUGCGGGUUCGAGUCCCGUACGGAACG [U7A A42C], the yeast fitness was found to be 0.775. To GUUCCGAUGGUGUAAUGGUAACGCGUCUCCCUCCUUAGGAGAAGACUGCGGGUUCGCGUCCCGUACGGAACG [U7A C11U A36U A57C] belongs ≤ 0.5; to GUUCCGAUGGCGUAAUGGUGACGCGUCUCCCUCCUAAGGAGAAGAGUGCGGGUUCGAGUCCCGUACCGCACG [U7A A20G C46G G67C A69C], ≤ 0.5; to GUUCCGAUGGCGUAAUGGUAACGCGUCUCCCUCCUCAGGAGAAGACUGCGCGUUCGAGUCCCAUACGGAACG [U7A A36C G51C G63A], ≤ 0.5. To GUUCCGAUGGCGUAAUGGUCGCACGUCUCCCUCCUAAGGAGAAGACUGCGGGUUCGAGUCCCGUACGGAACG [U7A A20C A21G G23A] belongs 0.65.

For the variant GUUCCGAUGGAGUAAUGAUAACGCGUCUCCUUCUUAAGGAGAAGACCGAGGGUUCAUGUCCCGUACGGAACG [U7A C11A G18A C31U C34U U47C C49A G56A A57U], the yeast fitness is ≤ 0.5. In the case of GUUCCGAUGGCGUAAUGGUGACACGUCUCCCUCCUAAGGAGAAAACUGCGGCUUCGAGUCCCGUACGGAACG [U7A A20G G23A G44A G52C] it was ≤ 0.5; in that of GUUCCGAUGGCGUAAUGGUAACGCGUCUCCCUCCUAAGGAGGAGACUGCGGGUUGGCGUCCCGUACGGAACG [U7A A42G C55G A57C], ≤ 0.5. For GUUCCGAUGGCGUAAUGGUGACCCGUCUGCCUCCUAAGGAGAAGACUGCGAGUUCUAGUCCCGUACGGAACG [U7A A20G G23C C29G G51A G56U], the yeast fitness is ≤ 0.5. In the case of GUUCCGAUGGCGUAAUGGUAACGCGUCUCCCUCCUAAGGCGAAGACUGCGGGUUCGAGUACCGUACGGAACG [U7A A40C C60A] it was 0.543; in that of GUUCCGAUGGGGUAAUGGUAACGCGUCUCCCUCCUUAGGAGAAGACUGCGGGUUCGCGUCCCGUACGGAACG [U7A C11G A36U A57C], ≤ 0.5; in that of GUUCCGAUGGCGUAAUGGUCACGCAUCUCCCUCCUAAGGAGAAGACUGCGGGUUCGAGUCCCGUACGCAACG [U7A A20C G25A G68C], ≤ 0.5. Regarding GUUCCGAUGGCGUAAUGGUAACGCGUCUCCCUCCUAAGGGGAAGACUGCGGGUUCGAGUCCCGUACGGAACG [U7A A40G], the yeast fitness was determined as 0.73. As for GUUCCGAUGGCGUAAUGGUACCGCGUCUCCCCCCUAAGGAGAAGACUCCGGGUUCGAGUACCGUACGGAACG [U7A A21C U32C G48C C60A], the yeast fitness was ≤ 0.5. In the case of GUUCCGAUGGCGUAAUGGUAAAGCGUCUCCGGCCUAAGGAGGAGACUGCGGAUUCGAGUCCCGUACGGAACG [U7A C22A C31G U32G A42G G52A] it was ≤ 0.5. On to GUUCCGAUGGCGUAAUGGUAACGUGUCUCCCUCCUAAGGAGAAGACCGCGGGUUCGAGUCCCGUACGGAACG [U7A C24U U47C], for which the yeast fitness amounted to 0.566. In the case of GUUCCGAUGGCGUAAUGGUGACGCGUCUCCUUCCUAAGGAGAAGACUGCGGGUUCGCGUCCCGUACCGAACG [U7A A20G C31U A57C G67C] it was ≤ 0.5.

GUUCCGAUGGCGUAAUGGUAACGCGUCUCCCUCCUCAGGAGAAGACUGCGGGUUCGAGUCCCGUACGGAACG [U7A A36C]: the yeast fitness came to 0.512. To GUUCCGAUGGCGUAAUGGUGACGCGUCUCCCUCCUAAGGAACAGACUGCCGGUUCGAGUCCCGUACGGAGCG [U7A A20G G41A A42C G50C A70G] belongs ≤ 0.5; to GUUCCGAUGGCGUAUUGGUAACGCGUCUCCCUCCUAAGGGGAAGACUACGGGUUCGAGUCCCGUACGCAACG [U7A A15U A40G G48A G68C], ≤ 0.5. On to GUUCCGAUGGCGUAUUGGUAACGCGUCUCCCUCCUAAGGAGAAGACUGCGGGUCCGAGUCCCGUACGGAACG [U7A A15U U54C], for which the yeast fitness was ≤ 0.5.

On to GUUCCGAUGGCGUAAUGGUAACGCGUCUCCCUCCUAAGGAGGAGACUGCGGCUUCAAGUCCCGUACGGAACG [U7A A42G G52C G56A], for which the yeast fitness was ≤ 0.5. For the variant GUUCCGAUGGCGUAGUGGUAACCCGUCUCCCUGCUAAGGAGAAGACUGCGGGUUCGAGUCCCAUACGGAACG [U7A A15G G23C C33G G63A], the yeast fitness is ≤ 0.5. With GUUCCGAUGGCGUAUUGGUAACGCGUCUCCCUCCUCUGGAGACGAUUGGAGGUUCGAGUCCCGUACGGAACG [U7A A15U A36C A37U A43C C46U C49G G50A], the yeast fitness was ≤ 0.5. In the case of GUUCCGAUGGCGUAAUGGUAACGCGUCUCCCUCCUGAGGGGAAGACUGCGGGUUCCAGUCCAGUACGGAACG [U7A A36G A40G G56C C62A] it was ≤ 0.5; in that of GUUCCGAUGGCGUAAUGGUAACGCGUCUCCCUCCUAAGGAGAGGACUGCGGGUUCGAGUCCCGUACGGAACG [U7A A43G], 0.679; in that of GUUCCGAUGGUGUAAUGGUAACGCGUCUCCCUCCUAAGGAGAAGACUGCGGGUUCGAGUCCCGUUCGGAACG [U7A C11U A65U], 0.682.

With GUUCCGAUGGUGUAAUGGUAACGCGUCUCCCUCCUUAGGAGAAGACUGCGGGUUCGAGUCCCGUACGGAACG [U7A C11U A36U], the yeast fitness was ≤ 0.5. In the case of GUUCCGAUGGCGUAAUGGUAACGCGUCUCCCUCCUAGGGAGAGGACUGCGGGAUCGACUCCCGUAGGGAACG [U7A A37G A43G U53A G58C C66G] it was ≤ 0.5.

Consider GUUCCGAUGGCGUAAUGGUCACGCGUCUUCCUGCUAAGGAGAAGACUGCGGGUUCGAGUCCCGUACGGAACG [U7A A20C C29U C33G], for which the yeast fitness was 0.638. For GUUCCGAUGGCGUAAUGGUAACGGGUCUGUCUCCUAAGGCGAAGACUGCGGGUUCGAGUCCCGUUCGGAACG [U7A C24G C29G C30U A40C A65U], the yeast fitness came out at 0.59. In the case of GUUCCGAUGGGGUAAUGGUAACGCGUUUCCCUCCUACGGAGAAGACUGCGCGUUCGAGUCCCGUACUGAACG [U7A C11G C27U A37C G51C G67U] it was 0.504; in that of GUUCCGAUGGCGUAAUGGUAACGCGUCUCCCUCCUAAGGAGUAGGCUGCGGGUUCGAGUCCCGUACGGAACG [U7A A42U A45G], ≤ 0.5; in that of GUUCCGAUGGCGUAAUGGUAACGCGUCUCCCUCCUAAGGAGAAGACUGCGGGUUCGAGUCCCGUACGGCACG [U7A A69C], 0.794.

Turning to GUUCCGAUGGCGUAAUGGUGACACGGCUCCCUCCUAAGGAGAAGACUGCGGGUUCGAGUCCCGUAAGGAACG [U7A A20G G23A U26G C66A], the yeast fitness is ≤ 0.5.
